Experimental data as given in ChEMBL document CHEMBL1131230 (J Med Chem, 1998).
pEC50, pIC50: −log10 of the molar value.

Experiments:
[1] = target: GABA-A receptor; anion channel; test: Inhibition of [35S]TBPS binding to GABA-A receptor in rat cerebral cortex.; format: tissue-based
Outline: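 Unwashed cortical membranes from male Sprague-Dawley rats (180-200 g), homogenized in 50 mM Tris-citrate pH 7.4 with […], centrifuged at 20000g and resuspended in buffer. Final 1 nM [35S]TBPS with 0.20-0.25 mg protein and NaCl, 90 min at 25 °C, then GF/B filtration and scintillation counting. Nonspecific binding defined with 100 µM picrotoxin.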

[2] = Partition coefficient (logP); format: physicochemical; settings: octanol/water
[3] = tested on: GABA-A receptor; anion channel; test: In vitro inhibition of [35S]TBPS binding to Gamma-aminobutyric acid A (GABA-A) receptor of rat cerebral cortex (No displacement); format: tissue-based
[4] = target: T1, GABA A receptor alpha-1/beta-1/gamma-2 (Homo sapiens) (UniProt P14867+P18507+P18505); test: Modulation of GABA-induced chloride currents (percentage of GABA EC20 response) against human alpha-1-beta-1-gamma-2 GABA-A receptor subunits expressed in Xenopus laevis oocytes; format: functional, cell-based; settings: Oocyte
Outline: (§1)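 Human α1, β1 and γ2 subunit cDNAs in pCDM8 (1.5 ng/30 nL) injected into nuclei of defolliculated stage V-VI Xenopus oocytes, which were cultured at 19 °C in supplemented MBS. Recording by two-electrode voltage clamp at -70 mV about 24 h after injection, with MBS perfusion at room temperature. Compounds came from 10 mM DMSO stocks diluted in MBS. Responses were normalized to a GABA control response, either EC20 or 10 mM GABA.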

[5] = target: T1, GABA A receptor alpha-1/beta-1/gamma-2 (Homo sapiens); test: Direct activation of chloride currents (percentage of 10 mM GABA response) in Xenopus laevis oocytes expressing human alpha-1-beta-1-gamma-2 GABA-A receptor subunits; format: functional, cell-based; settings: Oocyte; outline: as §1
[6] = target: T2, GABA A receptor alpha-1/beta-1/gamma-2 (Homo sapiens, UniProt P14867+P18505+P18507); test: Modulation of GABA-induced chloride currents in Xenopus laevis oocytes expressing human alpha-1-beta-1-gamma-2 GABA-A receptor subunits; format: functional, cell-based, Oocyte; outline: as §1
T2 sequence (P14867 whole entry): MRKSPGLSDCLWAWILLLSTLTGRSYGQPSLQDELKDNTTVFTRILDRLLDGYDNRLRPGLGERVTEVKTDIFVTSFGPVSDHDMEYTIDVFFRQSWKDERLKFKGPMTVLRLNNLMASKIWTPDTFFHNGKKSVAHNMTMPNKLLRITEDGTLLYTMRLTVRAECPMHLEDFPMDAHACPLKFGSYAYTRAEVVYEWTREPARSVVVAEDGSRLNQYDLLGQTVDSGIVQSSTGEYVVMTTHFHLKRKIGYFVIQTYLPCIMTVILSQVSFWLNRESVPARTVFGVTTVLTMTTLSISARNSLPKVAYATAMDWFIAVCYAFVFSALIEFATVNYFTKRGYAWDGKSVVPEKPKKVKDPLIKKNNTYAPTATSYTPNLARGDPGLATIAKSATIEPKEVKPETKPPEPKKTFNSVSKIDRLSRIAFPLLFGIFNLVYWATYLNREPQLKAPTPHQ
T2 sequence (P18507 whole entry): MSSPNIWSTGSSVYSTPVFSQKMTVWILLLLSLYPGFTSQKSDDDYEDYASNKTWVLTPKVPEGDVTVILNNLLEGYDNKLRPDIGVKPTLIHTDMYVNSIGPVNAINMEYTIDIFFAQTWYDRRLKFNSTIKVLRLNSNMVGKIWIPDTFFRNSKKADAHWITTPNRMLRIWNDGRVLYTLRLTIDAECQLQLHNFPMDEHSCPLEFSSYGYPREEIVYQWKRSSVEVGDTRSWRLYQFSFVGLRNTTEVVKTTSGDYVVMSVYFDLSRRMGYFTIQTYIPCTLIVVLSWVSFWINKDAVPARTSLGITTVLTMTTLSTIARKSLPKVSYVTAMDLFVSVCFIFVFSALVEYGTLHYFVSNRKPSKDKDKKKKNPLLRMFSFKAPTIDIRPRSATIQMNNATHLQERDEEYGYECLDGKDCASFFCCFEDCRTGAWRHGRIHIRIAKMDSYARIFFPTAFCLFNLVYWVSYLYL
T2 sequence (P18505 whole entry): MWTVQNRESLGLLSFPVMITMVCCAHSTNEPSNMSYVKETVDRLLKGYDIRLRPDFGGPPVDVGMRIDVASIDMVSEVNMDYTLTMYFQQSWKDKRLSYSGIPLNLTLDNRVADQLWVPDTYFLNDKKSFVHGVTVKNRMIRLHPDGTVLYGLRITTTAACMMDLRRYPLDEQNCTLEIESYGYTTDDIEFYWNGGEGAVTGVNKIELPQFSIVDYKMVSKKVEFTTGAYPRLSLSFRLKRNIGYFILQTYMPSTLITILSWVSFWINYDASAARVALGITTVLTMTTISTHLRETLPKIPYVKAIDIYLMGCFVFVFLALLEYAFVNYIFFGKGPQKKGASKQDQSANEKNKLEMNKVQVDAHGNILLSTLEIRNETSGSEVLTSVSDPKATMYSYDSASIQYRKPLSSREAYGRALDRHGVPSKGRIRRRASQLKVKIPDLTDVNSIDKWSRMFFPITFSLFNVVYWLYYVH

[7] = target: T2, GABA A receptor alpha-1/beta-1/gamma-2; test: Direct activation of chloride current in Xenopus laevis oocytes expressing human alpha-1-beta-1-gamma-2 GABA-A receptor subunits; format: functional, cell-based, Oocyte; outline: as §1

SMILES	pIC50 [1]	logP [2]	also measured
CC(C)c1cc(C=O)cc(C(C)C)c1O	5.24	4.3	–
COc1c(C(C)C)cccc1C(C)C	4.43	–	–
CC(C)c1cc([N+](C)(C)C)cc(C(C)C)c1O.[I-]	–	–	IC50 [3]: Not Active
CC(C)c1cccc(C(C)C)c1O [PROPOFOL]	–	4.33	Max potentiation [4]: 296%; Max activation [5]: 38%; pEC50 [6]: 5.10; pEC50 [7]: 4.36
CCCN(CCC)CC(=O)Oc1c(C(C)C)cccc1C(C)C	–	–	IC50 [3]: Not Active
CC(C)c1cc(C(=O)c2ccccc2)cc(C(C)C)c1O	6.07	5.91	Max potentiation [4]: 220%; Max activation [5]: 41%; pEC50 [6]: 5.05; pEC50 [7]: 4.33
CC(C)c1cc(CN(C)C)cc(C(C)C)c1O	3.13	2.5	–
CC(=O)Oc1c(C(C)C)cccc1C(C)C	5.07	–	–
CC(C)c1cccc(C(C)C)c1OC(=O)c1ccccc1	4.82	–	–
CC(C)c1cc(I)cc(C(C)C)c1O	5.92	5.75	Max potentiation [4]: 311%; Max activation [5]: 36%; pEC50 [6]: 4.92; pEC50 [7]: 4.29
CCN(CC)CC(=O)Oc1c(C(C)C)cccc1C(C)C	4.66	–	–
CC(C)c1cc(Br)cc(C(C)C)c1O	5.97	5.49	Max potentiation [4]: 223%; Max activation [5]: 34%; pEC50 [6]: 4.92; pEC50 [7]: 4.42
CC(C)c1cccc(C(C)C)c1OC(=O)CN1CCCC1	5.19	–	–
COC(CNCC(=O)Oc1c(C(C)C)cccc1C(C)C)OC	4.81	–	–
CC(C)c1cccc(C(C)C)c1OC(=O)CN1CCOCC1	–	–	IC50 [3]: Not Active
CC(C)c1cc(N(C)C)cc(C(C)C)c1O	5.24	4.52	–
CC(=O)Nc1cc(C(C)C)c(O)c(C(C)C)c1	–	–	IC50 [3]: Not Active
CC(C)c1cc(N)cc(C(C)C)c1O	4.63	3.1	–
CC(C)c1cc([N+](=O)[O-])cc(C(C)C)c1O	5.71	4.71	–
CC(C)c1cc(Cl)cc(C(C)C)c1O	5.84	5.34	Max potentiation [4]: 205%; Max activation [5]: 37%; pEC50 [6]: 5.00; pEC50 [7]: 4.42
COC(=O)c1cccc(C(C)C)c1O	4.40	–	–
CC(C)c1cc(NC(=O)C(F)(F)F)cc(C(C)C)c1O	4.85	4.46	–
COS(=O)(=O)c1cc(C(C)C)c(O)c(C(C)C)c1	5.03	3.7	–
CC(C)c1cccc(C(=O)O)c1O	–	–	IC50 [3]: Not Active
CC(C)c1cc(NS(C)(=O)=O)cc(C(C)C)c1O	3.88	3.14	–
